In assay [1] the target is T1, Neuropeptide Y receptor type 4 (Homo sapiens, UniProt P50391). The experiment in a line: Agonist activity at human NPY Y4 receptor expressed in CHO cells co-expressing Gqi5-mtAEQ assessed as induction of calcium mobilization by aequorin luminescence assay. In kind it is functional, cell-based. The method in brief: (§1)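 Luminescence was integrated as area under the curve and normalized to the response to 1 µM PP. Data are means ± SEM of at least 3 independent experiments, each run in triplicate.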
T1 sequence (P50391 whole entry): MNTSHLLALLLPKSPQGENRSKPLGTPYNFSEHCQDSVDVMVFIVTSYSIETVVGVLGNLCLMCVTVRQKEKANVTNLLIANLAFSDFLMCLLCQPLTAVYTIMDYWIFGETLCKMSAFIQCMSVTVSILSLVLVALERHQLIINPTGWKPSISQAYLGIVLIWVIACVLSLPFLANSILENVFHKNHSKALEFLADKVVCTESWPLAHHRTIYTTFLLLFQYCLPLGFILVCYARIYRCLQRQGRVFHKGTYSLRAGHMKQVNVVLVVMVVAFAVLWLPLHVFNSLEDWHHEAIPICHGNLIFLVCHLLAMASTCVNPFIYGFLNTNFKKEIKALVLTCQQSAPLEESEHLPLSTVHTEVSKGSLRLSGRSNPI
(Calcium assays in cells follow changes in intracellular calcium, usually with a dye or a luminescent sensor.)

For assay [2], the target named is T1, Neuropeptide Y receptor type 4. The experiment in a line: Intrinsic activity at human NPY Y4 receptor expressed in CHO cells co-expressing Gqi5-mtAEQ assessed as induction of calcium mobilization by aequorin luminescence assay relative to pancreatic polypeptide. In kind it is functional, cell-based. The method in brief:
as §1

Assay [3] shares this target. The experiment in a line: Agonist activity at human NPY Y4 receptor expressed in HEK293 cells co-expressing CRE-Luc gene assessed as inhibition of forskolin stimulated luciferase activity after 4.5 hrs by luminescence assay. In kind it is functional, cell-based. The method in brief:
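HEK293 cells stably co-transfected with a CRE-controlled firefly luciferase reporter and hY4R, tested in phenol-red-free DMEM, pH 7.4. The maximal inhibition by PP was set to 0% activity (α = 1.0). Data are means ± SEM of at least 3 experiments in triplicate.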

Assay [4] addresses T2, Neuropeptide Y receptor type 2 (Homo sapiens, UniProt P49146).
T2 sequence (P49146 whole entry): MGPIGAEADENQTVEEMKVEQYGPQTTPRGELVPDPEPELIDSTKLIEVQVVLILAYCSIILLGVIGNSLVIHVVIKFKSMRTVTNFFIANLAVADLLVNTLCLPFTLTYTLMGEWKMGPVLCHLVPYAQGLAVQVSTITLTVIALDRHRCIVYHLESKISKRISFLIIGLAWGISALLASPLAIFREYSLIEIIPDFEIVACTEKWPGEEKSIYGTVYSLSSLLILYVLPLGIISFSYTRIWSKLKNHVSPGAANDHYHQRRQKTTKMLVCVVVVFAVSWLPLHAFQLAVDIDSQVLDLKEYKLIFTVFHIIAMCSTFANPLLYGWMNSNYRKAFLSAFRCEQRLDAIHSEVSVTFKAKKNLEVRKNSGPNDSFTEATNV
In words: Displacement of [3H]propionyl-pNPY from human NPY Y2 receptor expressed in CHO cells co-expressing Gqi5-mtAEQ after 90 mins by liquid scintillation counting. The assay is classed as cell-based. The method in brief:
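Adherent CHO-hY2R-Gqi5-mtAEQ cells in buffer I with 1% BSA and 0.1 mg/mL bacitracin at 22 °C. […] Incubation was 90 min, followed by two ice-cold washes, lysis and scintillation counting.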

Assay [5] has as its target T1, Neuropeptide Y receptor type 4. The experiment in a line: Displacement of [3H](2R,7R)-10 from human NPY Y4 receptor expressed in CHO cells co-expressing Gqi5-mtAEQ after 90 mins in presence of sodium-free HEPES buffer by liquid scintillation counting. In kind it is cell-based. (In general: Displacement assays read how much labelled ligand stays bound in the presence of the test substance.)

Assay [6] has the same target. In words: Displacement of [3H](2R,7R)-10 from human NPY Y4 receptor expressed in CHO cells co-expressing Gqi5-mtAEQ after 90 mins in presence of L-15 medium by liquid scintillation counting. In kind it is cell-based.
For assay [7] the target is unchanged. The experiment in a line: Displacement of [3H]18 from human NPY Y4 receptor expressed in CHO cells co-expressing Gqi5-mtAEQ after 90 mins by liquid scintillation counting. The assay is classed as cell-based.
Assay [8] deals with T3, Neuropeptide Y receptor type 5 (Homo sapiens, UniProt Q15761).
T3 sequence (Q15761 whole entry): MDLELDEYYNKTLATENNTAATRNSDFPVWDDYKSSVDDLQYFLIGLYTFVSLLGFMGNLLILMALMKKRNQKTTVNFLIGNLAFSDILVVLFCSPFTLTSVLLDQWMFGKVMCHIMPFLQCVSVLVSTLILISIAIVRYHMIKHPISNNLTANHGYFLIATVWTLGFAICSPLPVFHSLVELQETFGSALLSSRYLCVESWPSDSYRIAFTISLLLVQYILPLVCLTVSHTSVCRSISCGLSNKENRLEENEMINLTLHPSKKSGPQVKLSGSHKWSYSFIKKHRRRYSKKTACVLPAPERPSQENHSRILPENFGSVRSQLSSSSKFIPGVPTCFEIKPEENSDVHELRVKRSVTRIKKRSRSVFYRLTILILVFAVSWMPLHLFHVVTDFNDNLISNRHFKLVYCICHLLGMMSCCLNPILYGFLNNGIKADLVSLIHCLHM
In words: Displacement of [3H]propionyl-pNPY from human NPY Y5 receptor expressed in human HEC1b cells after 120 mins by liquid scintillation counting. In kind it is cell-based. The method in brief:
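Adherent HEC-1B-hY5 cells in buffer II with 1% BSA and 0.1 mg/mL bacitracin at 22 °C. […] Incubation was 120 min, followed by ice-cold washes, lysis and scintillation counting.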

For assay [9], the target named is T1, Neuropeptide Y receptor type 4. The experiment in a line: Binding affinity to human NPY Y4 receptor expressed in CHO cells co-expressing Gqi5-mtAEQ assessed as apparent association rate constant after 2 to 180 mins by liquid scintillation counting. The assay is classed as cell-based. The conditions noted are these: tested as the 3H-labelled form. The method in brief: (§2)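 Adherent CHO-hY4-Gqi5-mtAEQ cells (about 90% confluent) in buffer I with 1% BSA and 0.1 mg/mL bacitracin at 22 °C. Tritiated radioligand was applied at 1.5 nM for 2–180 min. Wells were washed twice with ice-cold buffer I, lysed and counted. kobs was taken from ln[Beq/(Beq-Bt)] versus time. Data are means of 3 experiments in triplicate.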

Assay [10] has the same target. The experiment in a line: Binding affinity to human NPY Y4 receptor expressed in CHO cells co-expressing Gqi5-mtAEQ assessed as fast dissociation rate constant preincubated for 2 hrs followed by addition of (2R,7R)-Diaminooctanedioyl-bis(Tyr-Arg-Leu-Arg-Tyr-amide)Hexa(hydrotrifluoroacetate) by liquid scintillation counting. In kind it is cell-based. The conditions noted are these: tested as the 3H-labelled form.

Assay [11] has the same target. In words: Binding affinity to human NPY Y4 receptor expressed in CHO cells co-expressing Gqi5-mtAEQ assessed as slow dissociation rate constant preincubated for 2 hrs followed by addition of (2R,7R)-Diaminooctanedioyl-bis(Tyr-Arg-Leu-Arg-Tyr-amide)Hexa(hydrotrifluoroacetate) by liquid scintillation counting. The note with it: tested as the 3H-labelled form. The assay is classed as cell-based.

Assay [12] shares this target. In words: Binding affinity to human NPY Y4 receptor expressed in CHO cells co-expressing Gqi5-mtAEQ assessed as unspecific binding in presence of (2R,7R)-Diaminooctanedioyl-bis(Tyr-Arg-Leu-Arg-Tyr-amide)Hexa(hydrotrifluoroacetate) by liquid scintillation counting. In kind it is cell-based. The note with it: tested as the 3H-labelled form.
The target is the same in assay [13]. The experiment in a line: Binding affinity to human NPY Y4 receptor expressed in CHO cells co-expressing Gqi5-mtAEQ assessed as time required for complete association by liquid scintillation counting. In kind it is cell-based. The conditions noted are these: tested as the 3H-labelled form. The method in brief:
as §2

Assay [14] has the same target. In words: Binding affinity to human NPY Y4 receptor expressed in CHO cells co-expressing Gqi5-mtAEQ assessed as fast dissociation half life t1/2(1) at 1.5 uM incubated for 2 hrs in presence of 200-fold excess of (2R,7R)-Diaminooctanedioyl-bis(Tyr-Arg-Leu-Arg-Tyr-amide)Hexa(hydrotrifluoroacetate) by liquid scintillation counting. The assay is classed as cell-based. The conditions noted are these: tested as the 3H-labelled form.

The target is the same in assay [15]. In words: Binding affinity to human NPY Y4 receptor expressed in CHO cells co-expressing Gqi5-mtAEQ assessed as slow dissociation constant at 1.5 uM incubated for 2 hrs in presence of 200-fold excess of (2R,7R)-Diaminooctanedioyl-bis(Tyr-Arg-Leu-Arg-Tyr-amide)Hexa(hydrotrifluoroacetate) by liquid scintillation counting. In kind it is cell-based. The note with it: tested as the 3H-labelled form.

Assay [16] shares this target. In words: Binding affinity to human NPY Y4 receptor expressed in CHO cells co-expressing Gqi5-mtAEQ assessed as slow dissociation half life at 1.5 uM incubated for 2 hrs in presence of 200-fold excess of (2R,7R)-Diaminooctanedioyl-bis(Tyr-Arg-Leu-Arg-Tyr-amide)Hexa(hydrotrifluoroacetate) by liquid scintillation counting. The assay is classed as cell-based. The conditions noted are these: tested as the 3H-labelled form.

The values that follow come from ChEMBL document CHEMBL4477203 (J Med Chem, 2016).

Regarding `CCC(=O)N[C@@H](CCCC[C@H](N)C(=O)N[C@@H](Cc1ccc(O)cc1)C(=O)N[C@@H](CCCNC(=N)N)C(=O)N[C@@H](CC(C)C)C(=O)N[C@@H](CCCNC(=N)N)C(=O)N[C@@H](Cc1ccc(O)cc1)C(N)=O)C(=O)N[C@@H](Cc1ccc(O)cc1)C(=O)N[C@@H](CCCNC(=N)N)C(=O)N[C@@H](CC(C)C)C(=O)N[C@@H](CCCNC(=N)N)C(=O)N[C@@H](Cc1ccc(O)cc1)C(N)=O`, the values for the EC50 in assay [1] and in assay [3] were 14 nM and 4 nM, respectively. Further, in assay [2], the Intrinsic activity is 0.76. In addition, the Ki – broadly, the dissociation constant of the complex between target and ligand, obtained from inhibition or displacement – in assay [4] came out at 420 nM; in [5] it was 0.87 nM; in [6] it was 6.3 nM; in assay [7] it was 0.32 nM; in assay [8] it was 710 nM. Moreover, the K in [9] worked out at 0.0467 min⁻¹; in [10], 0.0329 min⁻¹; in [11], 0.0024 min⁻¹; in assay [15], 0.0085 min⁻¹. Moreover, the Activity in assay [12] was determined as 10%. For the same compound, the TIME in assay [13] was 1.67 h. In addition, the T1/2 turned out to be 21.1 min in assay [14] and 81.5 min in assay [16].
